NF-kB neuron act – raises NF-kB expression in human neuronal cells | AID 1239 | fold change at 12.5 µM | NF-kB reporter expression; active compounds read high | 190,000 compounds, 1.6% hits; in the data active = fold change above about 3.3
STAT1 activator – STAT1 signaling activation | NIH 3T3 STAT1-luciferase reporter, IFN-gamma, luminescence; 100% = IFN-gamma alone, no compound | activation (% of control), % at 5.5 µM | AID 932 | 200,000 compounds, 2.6% hits;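 active = activation above the screen-wide mean activation plus 3 SD, cut at about 130% in these data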
FLuc stim CS – affects firefly luciferase, flagging false hits in luciferase stimulation screens; P08659; ATPlite luciferase biochemical, luminescence, 10 min; 0 = ATP-free wells, 1 = DMSO control; activation factor at 10 µM; 200,000 tested, under 10 active; AID 1027;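 active = luciferase activation factor, scaled between plate controls, of at least 2 with compound at 10 µM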
Target sequence (P08659 whole entry, looked up): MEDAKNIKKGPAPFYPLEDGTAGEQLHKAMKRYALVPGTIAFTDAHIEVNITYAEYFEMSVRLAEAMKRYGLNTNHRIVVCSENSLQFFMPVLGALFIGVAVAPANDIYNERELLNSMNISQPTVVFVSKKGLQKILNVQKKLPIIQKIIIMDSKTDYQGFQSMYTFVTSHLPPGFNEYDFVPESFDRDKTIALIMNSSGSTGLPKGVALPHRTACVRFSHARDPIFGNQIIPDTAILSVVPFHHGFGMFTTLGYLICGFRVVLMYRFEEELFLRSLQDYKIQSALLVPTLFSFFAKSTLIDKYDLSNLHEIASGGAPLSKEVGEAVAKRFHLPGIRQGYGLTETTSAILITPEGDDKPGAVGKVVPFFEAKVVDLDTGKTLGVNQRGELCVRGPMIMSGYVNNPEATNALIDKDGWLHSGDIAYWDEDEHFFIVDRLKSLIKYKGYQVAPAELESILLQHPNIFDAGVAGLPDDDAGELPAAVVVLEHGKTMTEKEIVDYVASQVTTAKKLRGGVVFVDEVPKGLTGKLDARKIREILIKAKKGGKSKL
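Assay system – cell-free luciferase reagent · Medium – PBS-based ATP solution · Dosing – test compounds dosed from 2 mM stocks in 100% DMSO · Timing – 10 min, room temperature · Technique – light output (luminescence) · Measure – luminescence gain marking luciferase activators · Controls – No-ATP low control, compound-free enzyme-plus-ATP high control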
APP 5'UTR act – APP 5'UTR luciferase reporter activation | SH-SY5Y APP 5'UTR luciferase reporter, luminescence; zero percent = DMSO vehicle wells | activation, % at 2 µM | 190,000 compounds, 1% hits;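 active = activation above a set limit, based on mean plus 3 SD of controls, cut at about 140% in these data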
FLuc inh counter – counter-screen for luciferase assay inhibitors: firefly luciferase inhibition. P08659. ATPLite firefly luciferase biochemical luminescence, 10 min. inhibition, % at 10 µM. 200,000 compounds, 1.5% hits;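 active = inhibition above about 50% when tested at 10 µM, limit read from the data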
Pf gamet viab – inhibitors of late stage P. falciparum gametocyte viability; P. falciparum stage V gametocytes, ATP luminescence, 24 h; inhibition, % at 10.9 µM; 150,000 compounds, 0.065% hits; AID 743093;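 active = inhibition above the mean plus 3 SD of compounds within the control limits, set per campaign, cut at about 38% in these data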
Each line names hits and unclear results; the compound was inactive in the other large screens. Sampled rows, rich in hits. Any-hit rate of the full collection: about 3.5%.

CCOc1ccc(N=C(/C(C(=O)C(=O)N2CCOCC2)=C(\O)c2ccccc2)c2ccccc2)cc1	STAT1 activator 139
O=C(NC(=S)Nc1ccc2c(c1)OCCO2)c1cccc2ccccc12	none
CCN=c1scc(-c2ccco2)n1/N=C/c1ccc(OC)c(O)c1	NF-kB neuron act 3.99, APP 5'UTR act 181.7 (no result: Pf gamet viab)
O=C(CNC(=O)COc1ccccc1)NCc1ccccc1F	none
O=C(COc1ccc(Cl)cc1)c1ccc(O)cc1O	none (no result: NF-kB neuron act, STAT1 activator, FLuc stim CS, APP 5'UTR act, FLuc inh counter)
O=c1c(Br)c(N2CCCC2)cnn1-c1ccccc1	STAT1 activator 142.6
CCC(=O)Nc1cccc(-c2cc3ccccc3oc2=O)c1	STAT1 activator 134
Cc1ccc(/C=C/C(=O)Nc2cc(C)on2)cc1	STAT1 activator 133 (no result: Pf gamet viab)
CSc1ccccc1C(=O)NCCSc1ccccc1	none (no result: Pf gamet viab)
COc1ccc(/C=N\n2nnc3ccccc32)cc1	APP 5'UTR act 191, FLuc inh counter 69 (no result: Pf gamet viab)
CC(C)(C)c1ccc(NC(=O)COc2ccc(-n3ccnc3)cc2)cc1	none
CC1Cc2cc(/C(O)=C3/C(=O)C(=O)N(CCCn4ccnc4)C3c3ccco3)ccc2O1 (centres undefined)	STAT1 activator 132
Cc1cc(C)nc(Nc2n[nH]c(-c3ccccc3C)n2)n1	STAT1 activator 135
C=C(C)C1Cc2c(C)nn(-c3cc(C)c4ccccc4n3)c2C1 (centres undefined)	none (no result: NF-kB neuron act, FLuc stim CS, FLuc inh counter, Pf gamet viab)
CC1CCC(NC(=O)c2ccc3nc[nH]c3c2)CC1 (centres undefined)	STAT1 activator 128.6 (no result: Pf gamet viab)
CC1(C)Cc2c(sc(NC(=O)c3ccc(Br)o3)c2C#N)CO1	STAT1 activator 133, FLuc inh counter 64 (no result: Pf gamet viab)
COCCSc1nnc(NC(=O)Cc2ccc(OC)cc2)s1	none
Cc1ccc(OC(=O)c2ccc(Br)o2)cc1	none
COc1ccc(C(=O)NCCSc2ccccn2)cc1	NF-kB neuron act 3.92, STAT1 activator 152.9, APP 5'UTR act 242.2
Cc1cc(C(=O)COC(=O)c2ccc(Br)o2)c(C)n1C	NF-kB neuron act 3.96, STAT1 activator 135.0
COCCn1c(C)cc(C(=O)CSc2nc(C)c(C)c(C)n2)c1C	none
Cc1cccc(NC(=O)/C=C/c2ccc(Cl)cc2)n1	STAT1 activator 139, APP 5'UTR act 182, FLuc inh counter 83
CC(C)(O)C#Cc1ccc(C(=O)NC(CCCNC(N)=O)C(=O)O)s1 (centres undefined)	none
Nc1nnc(-c2ccc(Cl)cc2Cl)s1	STAT1 activator 147
CCOc1ccc(-n2cc(C(=O)Nc3cccc(OC)c3)c3cc(OC)c(OC)cc3c2=O)cc1	none (no result: Pf gamet viab)
Nc1ccc(C(=O)c2ccccc2C(=O)O)cc1Cl	none (no result: Pf gamet viab)
CC(=O)c1sc(N/N=C\c2c(O)ccc3ccccc23)nc1C	none (no result: NF-kB neuron act, STAT1 activator, FLuc stim CS, APP 5'UTR act, FLuc inh counter)
CC1=C(C(=O)OCCC(C)C)C(c2ccc3c(c2)OCO3)NC(=O)N1 (centres undefined)	none (no result: NF-kB neuron act, STAT1 activator, FLuc stim CS, APP 5'UTR act, FLuc inh counter)
O=c1[nH]c2ccccc2nc1C(F)(F)C(F)F	STAT1 activator 138 (no result: Pf gamet viab)
CN(Cc1ccccc1)c1nc2c(c(=O)[nH]c(=O)n2C)n1CCSc1ncccn1	none (no result: NF-kB neuron act, FLuc stim CS, FLuc inh counter, Pf gamet viab)
CCn1c(SCC(=O)Nc2nc3c(s2)CCCC3)nc2c1c(=O)n(C)c(=O)n2C	none (no result: NF-kB neuron act, STAT1 activator, APP 5'UTR act, Pf gamet viab)
COc1ccc(/C=N/n2cc(-c3ccccc3)nc2N)cc1	none (no result: Pf gamet viab)
CC(C)(C)c1ccc(/C=C2\SC(=O)N(CCNC(=O)c3cccc(S(=O)(=O)N4CCOCC4)c3)C2=O)cc1	APP 5'UTR act 135, FLuc inh counter 69 (no result: Pf gamet viab)
Cc1ccc2oc(Nc3nc(-c4ccccc4)cc(=O)[nH]3)nc2c1	none
Cc1nn(C)c(Cl)c1C(=O)NCC(=O)NCc1ccccc1	none
Cc1sc2ncnc(Sc3nnnn3-c3ccccc3)c2c1C	NF-kB neuron act 3.9 (no result: Pf gamet viab)
N#Cc1cnn(-c2nc3sc4c(c3c(=O)[nH]2)CCCC4)c1N	FLuc inh counter 60 (no result: Pf gamet viab)
O=C(Nc1ccc(Nc2ccccc2)cc1)c1ccco1	NF-kB neuron act 4.2, STAT1 activator 134 (no result: Pf gamet viab)
COc1ccccc1C(=O)O/N=C(\N)c1ccccc1Cl	STAT1 activator 138.8
CCC(=O)Nc1ccc2c(c1)C(=O)N(C)C2=O	none (no result: Pf gamet viab)
COc1ccc2c(=O)c(-c3ccccc3)coc2c1	NF-kB neuron act 7.3, STAT1 activator 130, APP 5'UTR act 158, FLuc inh counter 70 (no result: Pf gamet viab)
COc1cc(NC(=O)c2ccccc2)cc(OC)c1	NF-kB neuron act 3.4, APP 5'UTR act 137
c1coc(-c2nnc(NC3=NCCC3)o2)c1	STAT1 activator 129 (no result: Pf gamet viab)
O=C(CSc1nnc(-c2ccccc2)n1-c1ccccc1)c1cccs1	none
Cc1ccc(Cn2c(N/N=C/c3ccncc3)nc3c2c(=O)n(C)c(=O)n3C)cc1	none (no result: NF-kB neuron act, STAT1 activator, FLuc stim CS, APP 5'UTR act, FLuc inh counter)
Cc1ccc(-c2csc3nc[nH]c(=S)c23)cc1	Pf gamet viab 51.0
COc1ccc(C(=O)NCC(C)(C)CNC(=O)c2ccc(OC)cc2)cc1	none (no result: NF-kB neuron act, STAT1 activator, FLuc stim CS, APP 5'UTR act, FLuc inh counter)
Nn1c(SCC(=O)Nc2cc(S(=O)(=O)N3CCOCC3)ccc2Cl)nnc1-c1cccnc1	none
Cc1cccc(NC(=O)Cc2noc3ccccc23)c1C	none
Cc1ccc(/C=N/c2sc3c(c2C#N)CCC3)s1	STAT1 activator 150, FLuc inh counter 72
CCOC(=O)C1=C(NC(=S)NC(=O)c2ccccc2)c2ccccc2CC1C(C)C (centres undefined)	NF-kB neuron act 3.7
COc1ccc(-c2cc(C(=O)NC(C)C)no2)cc1	NF-kB neuron act 3.7, STAT1 activator 144 (no result: Pf gamet viab)
CCC(C)(C)C1CCC(=NNC(=S)Nc2ccccc2)CC1 (centres undefined)	APP 5'UTR act 152 (no result: Pf gamet viab)
Cc1cc(/C=N/NC(=O)c2cccs2)c(C)n1-c1ccccc1	APP 5'UTR act 162.8, FLuc inh counter 91.2 (no result: Pf gamet viab)
Cc1ccoc1C(=O)Nc1ccc(CC(=O)O)cc1	FLuc inh counter 57
C/C(N)=C(/C#N)C(=O)CSc1nnc(Nc2ccccc2C)s1	none
C/C(N)=C(/C#N)C(=O)CSc1nnc(Nc2ccccc2)s1	STAT1 activator 147.8
Cc1cccc(/C(N)=N/OC(=O)c2cccnc2)c1	STAT1 activator 132.6, APP 5'UTR act 148.7, FLuc inh counter 64.5
CCOc1ccc(-c2nnc(-c3ccncc3)o2)cc1	STAT1 activator 133 (no result: Pf gamet viab)
O=C(OCC(=O)N1CCc2ccccc21)c1nc(Cl)ccc1Cl	none
COc1ccc(CCNC(=O)c2[nH]c(C)c(C(C)=O)c2C)cc1OC	none (no result: Pf gamet viab)
CCn1c(O)c(/C=C2\C=Nc3ccccc32)sc1=Nc1ccc(C)cc1	none
COC(=O)c1ccc(-c2nc3cc(N)ccc3o2)cc1	FLuc inh counter 82.9 (no result: Pf gamet viab)
CCOc1cc(C2C3=C(CC(C)(C)CC3=O)N(CCOC)C3=C2C(=O)CC(C)(C)C3)ccc1O	none (no result: NF-kB neuron act, STAT1 activator, FLuc stim CS, APP 5'UTR act, FLuc inh counter)
CCn1c(O)c(/C=N/n2cnnc2)sc1=S	none
Cc1cc(/C=N/NC(=O)COc2cccc3cccnc23)c(C)n1-c1ccc(O)cc1	FLuc inh counter 57.2
O=C(O)Cn1nnc2ccccc21	none (no result: NF-kB neuron act, STAT1 activator, FLuc stim CS, APP 5'UTR act, FLuc inh counter)
COc1cc(Cl)ccc1NC(=O)COc1ccccc1C(=O)N1CCN(c2ccc(O)cc2)CC1	none
N/C(=N\OC(=O)c1cccc2ccccc12)c1cccnc1	none (no result: Pf gamet viab)
CNc1oc(-c2ccccc2Cl)nc1C#N	none
COc1cc(/C=N/Nc2nc3ccccc3s2)ccc1OC(=O)c1ccccc1F	NF-kB neuron act 12, APP 5'UTR act 173

Source: PubChem (several laboratories)
